Measurements from ChEMBL document CHEMBL2321826, “Synthesis and antibacterial evaluation of rhodanine-based 5-aryloxy pyrazoles against selected methicillin resistant and quinolone-resistant Staphylococcus aureus (MRSA and QRSA)” (Eur J Med Chem, 2013).
In brackets after ≈: the same amount, converted by molar mass.

Assays:
[1] = tested on: Staphylococcus aureus; experiment: Antibacterial activity against methicillin-resistant Staphylococcus aureus assessed as bacterial growth inhibition measured during 24 hrs incubation at 37 degC by two-fold serial dilution technique; format: functional
Method in brief: (§1)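 Clinical isolates grown to mid-log phase in Mueller-Hinton broth, diluted 1000-fold, inoculated at 10⁵ CFU/mL in MHB in 96-well microtiter plates. Two-fold serial dilutions gave final concentrations of […]. Oxacillin and norfloxacin were the positive controls. Growth was read as absorbance at 650 nm. MIC is the lowest concentration giving complete growth inhibition.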

[2] = tested on: HeLa; experiment: Cytotoxicity against human HeLa cells assessed as cell growth inhibition measured after 48 hrs by MTT assay; format: cell-based
Method in brief: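 HeLa cells grown in DMEM with 10% FBS and penicillin-streptomycin (100 U/mL) at 37 °C in 5% CO2. Cells were split with trypsin at 80-90% confluence and used at passage 3. About 1×10⁴ cells/well were seeded and left overnight to attach. Cells were exposed to compounds for 48 h, then given MTT (5 mg/mL in PBS stock) for 4 h. Medium was removed and formazan read.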

[3] = tested on: Staphylococcus aureus; experiment: Antibacterial activity against methicillin-resistant Staphylococcus aureus CCARM 3167 assessed as bacterial growth inhibition measured during 24 hrs incubation at 37 degC by two-fold serial dilution technique; format: functional; conditions: CCARM 3167, 24 h; method in brief: as §1
[4] = tested on: Staphylococcus aureus; experiment: Antibacterial activity against quinolone-resistant Staphylococcus aureus CCARM 3505 assessed as bacterial growth inhibition measured during 24 hrs incubation at 37 degC by two-fold serial dilution technique; format: functional; conditions: CCARM 3505, 24 h; method in brief: as §1
[5] = tested on: Staphylococcus aureus; experiment: Antibacterial activity against quinolone-resistant Staphylococcus aureus CCARM 3519 assessed as bacterial growth inhibition measured during 24 hrs incubation at 37 degC by two-fold serial dilution technique; format: functional; conditions: CCARM 3519, 24 h; method in brief: as §1
[6] = tested on: Staphylococcus aureus; experiment: Antibacterial activity against methicillin-resistant Staphylococcus aureus CCARM 3506 assessed as bacterial growth inhibition measured during 24 hrs incubation at 37 degC by two-fold serial dilution technique; format: functional; conditions: CCARM 3506, 24 h; method in brief: as §1
[7] = tested on: HeLa; experiment: Cytotoxicity against human HeLa cells assessed as cell growth inhibition at 2 ug/ml measured after 48 hrs by MTT assay; format: cell-based
[8] = tested on: HeLa; experiment: Cytotoxicity against human HeLa cells assessed as cell growth inhibition at 4 ug/ml measured after 48 hrs by MTT assay; format: cell-based
[9] = tested on: Staphylococcus aureus; experiment: Ratio of norfloxacin MIC to compound MIC for Staphylococcus aureus CCARM 3167; format: functional
[10] = tested on: HeLa; experiment: Cytotoxicity against human HeLa cells assessed as cell growth inhibition at 1 ug/ml measured after 48 hrs by MTT assay; format: cell-based
[11] = tested on: Staphylococcus aureus; experiment: Ratio of oxacillin MIC to compound MIC for Staphylococcus aureus CCARM 3167; format: functional

Structure (SMILES) | MIC [1] | IC50 [2] | MIC [3] | MIC [4] | MIC [5] | MIC [6] | Activity [7] | Activity [8] | Ratio [9] | Activity [10] | Ratio [11]
O=C(O)CN1C(=O)/C(=C/c2cn(-c3ccccc3)nc2-c2ccc(Cl)cc2Cl)SC1=S | 4 µg/mL (≈ 8.16 µM) |  |  |  |  |  |  |  |  |  | 
Cc1nn(-c2ccccc2)c(Oc2ccc(Br)cc2)c1/C=C1\SC(=S)N([C@@H](CC(C)C)C(=O)O)C1=O |  | 12.3 µg/mL (≈ 21 µM) | 4 µg/mL (≈ 6.82 µM) | 4 µg/mL (≈ 6.82 µM) | 4 µg/mL (≈ 6.82 µM) | 4 µg/mL (≈ 6.82 µM) | Non-toxic |  |  |  | 
Cc1nn(-c2ccccc2)c(Oc2ccc(Cl)cc2Cl)c1/C=C1\SC(=S)N([C@H](C(=O)O)C(C)C)C1=O |  | 10.4 µg/mL (≈ 18.5 µM) | 4 µg/mL (≈ 7.11 µM) | 4 µg/mL (≈ 7.11 µM) | 4 µg/mL (≈ 7.11 µM) | 4 µg/mL (≈ 7.11 µM) |  | Non-toxic |  |  | 
CCC(C)[C@@H](C(=O)O)N1C(=O)/C(=C/c2c(C)nn(-c3ccccc3)c2Oc2ccc(Cl)cc2Cl)SC1=S (stereo not given in full) |  | 6.43 µg/mL (≈ 11.2 µM) | 1 µg/mL (≈ 1.73 µM) | 2 µg/mL (≈ 3.47 µM) | 2 µg/mL (≈ 3.47 µM) | 1 µg/mL (≈ 1.73 µM) |  |  | 8 | Non-toxic | 64
Cc1nn(-c2ccccc2)c(Oc2c(Cl)cccc2Cl)c1/C=C1\SC(=S)N(CC(=O)O)C1=O |  |  | 32 µg/mL (≈ 61.5 µM) | 32 µg/mL (≈ 61.5 µM) | 32 µg/mL (≈ 61.5 µM) | 32 µg/mL (≈ 61.5 µM) |  |  |  |  | 
Cc1nn(-c2ccccc2)c(Oc2ccc(Cl)cc2Cl)c1/C=C1\SC(=S)N(CC(=O)O)C1=O |  |  | 4 µg/mL (≈ 7.69 µM) | 8 µg/mL (≈ 15.4 µM) | 8 µg/mL (≈ 15.4 µM) | 8 µg/mL (≈ 15.4 µM) |  |  |  |  | 
Cc1nn(-c2ccccc2)c(Oc2ccccc2Cl)c1/C=C1\SC(=S)N(CC(=O)O)C1=O |  |  | 16 µg/mL (≈ 32.9 µM) | 32 µg/mL (≈ 65.8 µM) | 16 µg/mL (≈ 32.9 µM) | 16 µg/mL (≈ 32.9 µM) |  |  |  |  | 
Cc1nn(-c2ccccc2)c(Oc2cccc(Cl)c2)c1/C=C1\SC(=S)N(CC(=O)O)C1=O |  |  | 16 µg/mL (≈ 32.9 µM) | 8 µg/mL (≈ 16.5 µM) | 16 µg/mL (≈ 32.9 µM) | 16 µg/mL (≈ 32.9 µM) |  |  |  |  | 
CCn1cc(C(=O)O)c(=O)c2cc(F)c(N3CCNCC3)cc21 [NORFLOXACIN] |  |  | 8 µg/mL (≈ 25.1 µM) | > 64 µg/mL | > 64 µg/mL | 4 µg/mL (≈ 12.5 µM) |  |  |  |  | 
Cc1onc(-c2ccccc2)c1C(=O)N[C@@H]1C(=O)N2[C@@H]1SC(C)(C)[C@@H]2C(=O)O [OXACILLIN] |  |  | > 64 µg/mL | 1 µg/mL (≈ 2.49 µM) | 1 µg/mL (≈ 2.49 µM) | > 64 µg/mL |  |  |  |  | 
